Source: ChEMBL document CHEMBL1153644, “Synthesis and analgesic and anti-inflammatory activities 6-substituted-3(2H)-pyridazinone-2-acetyl-2-(p-substituted/nonsubstituted benzal)hydrazone derivatives” (Eur J Med Chem, 2009)

Assays:
Mus musculus [1] = experiment: Gastrointestinal toxicity in Swiss albino mouse assessed as ulcerogenic effect at 100 mg/kg, po; format: organism-based; design: dose 100 mg/kg, route oral; conditions: in vivo
Method in brief: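 Male Swiss albino mice (20–25 g), food withdrawn one day before with water allowed, at least six per group. Dosed orally as a suspension in distilled water with 0.5% CMC; controls got vehicle. Taken from the p-benzoquinone writhing test (i.p. 2.5% PBQ 60 min post-dose), then killed under deep ether anesthesia. Stomachs were opened along the great curvature and checked under a dissecting microscope for lesions or bleeding; scored as ulcerated/total animals.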

Mus musculus [2] = experiment: Analgesic activity in Swiss albino mouse assessed as inhibition of para-benzoquinone-induced abdominal writhing response at 100 mg/kg, po administered 60 mins prior to para-benzoquinone challenge measured after 15 mins; format: functional, Abdomen; design: scale not given: the % may be the effect or the level left
Method in brief: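 Male Swiss albino mice (20–25 g) were fasted overnight with water allowed, at least 6 per group. Oral dosing used a 0.5% CMC suspension, and vehicle was given to controls. Then 0.1 ml/10 g of 2.5% (v/v) p-benzoquinone was injected i.p. Writhings were counted for 15 min, starting 5 min after injection. Inhibition is expressed as % of control, mean ± SEM, ANOVA/Student–Newman–Keuls.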

Mus musculus [3] = experiment: Antiinflammatory activity in Swiss albino mouse assessed as inhibition of carrageenan-induced paw edema at 10 mg/kg, po administered before 60 mins of carrageenan-challenge measured after 90 mins; format: functional
Method in brief: (§1)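 Fasted male Swiss albino mice (20–25 g), n≥6, were dosed orally in 0.5% CMC suspension, with vehicle for controls. Carrageenan (0.5 mg/25 μl in saline) was injected subplantar into the right hind paw and saline into the left. The right–left footpad thickness difference was measured by dial caliper every 90 min over 6 h. Inhibition was calculated versus control, mean ± SEM.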

Mus musculus [4] = experiment: Antiinflammatory activity in Swiss albino mouse assessed as inhibition of carrageenan-induced paw edema at 10 mg/kg, po administered before 60 mins of carrageenan-challenge measured after 180 mins; format: functional; method in brief: as §1
Mus musculus [5] = experiment: Antiinflammatory activity in Swiss albino mouse assessed as inhibition of carrageenan-induced paw edema at 10 mg/kg, po administered before 60 mins of carrageenan-challenge measured after 360 mins; format: functional; method in brief: as §1
Mus musculus [6] = experiment: Antiinflammatory activity in Swiss albino mouse assessed as inhibition of carrageenan-induced paw edema at 10 mg/kg, po administered before 60 mins of carrageenan-challenge measured after 270 mins; format: functional; method in brief: as §1

| SMILES | Activity (Mus musculus [1]) | also measured |
| --- | --- | --- |
| Cc1ccc(/C=N/NC(=O)Cn2nc(N3CCN(c4cccc(Cl)c4)CC3)ccc2=O)cc1 | Non-toxic | – |
| COc1ccc(/C=N/NC(=O)Cn2nc(N3CCN(c4ccc(Cl)cc4)CC3)ccc2=O)cc1 | Non-toxic | – |
| COc1ccc(/C=N/NC(=O)Cn2nc(N3CCN(c4ccccn4)CC3)ccc2=O)cc1 | Non-toxic | – |
| COc1ccc(/C=N/NC(=O)Cn2nc(N3CCN(c4cccc(Cl)c4)CC3)ccc2=O)cc1 | Non-toxic | – |
| Cc1ccc(/C=N/NC(=O)Cn2nc(N3CCN(c4ccccn4)CC3)ccc2=O)cc1 | Non-toxic | – |
| Cc1ccc(/C=N/NC(=O)Cn2nc(N3CCN(c4ccc(Cl)cc4)CC3)ccc2=O)cc1 | Non-toxic | – |
| CC(=O)Oc1ccccc1C(=O)O [ASPIRIN] | Toxic | Activity (Mus musculus [2]): 48.7% |
| COc1ccc2c(c1)c(CC(=O)O)c(C)n2C(=O)c1ccc(Cl)cc1 [INDOMETHACIN] | Toxic | inhibition in vivo at 10 mg/kg (Mus musculus [3]): 34.4%; inhibition in vivo at 10 mg/kg (Mus musculus [4]): 32.8%; inhibition in vivo at 10 mg/kg (Mus musculus [5]): 40.4%; inhibition in vivo at 10 mg/kg (Mus musculus [6]): 37.4% |
